Results as given in ChEMBL document CHEMBL1129630, “Synthesis and structure-activity relationships of retinoid X receptor selective diaryl sulfide analogs of retinoic acid” (J Med Chem, 1996).

How the values were obtained:
[1] = molecular target: T1, Retinoic acid receptor gamma (Homo sapiens, UniProt P13631); experiment: Transcriptional activation of Retinoic acid receptor RAR gamma;NA=not active; set-up: species or system Cercopithecidae
T1 sequence (P13631 whole entry): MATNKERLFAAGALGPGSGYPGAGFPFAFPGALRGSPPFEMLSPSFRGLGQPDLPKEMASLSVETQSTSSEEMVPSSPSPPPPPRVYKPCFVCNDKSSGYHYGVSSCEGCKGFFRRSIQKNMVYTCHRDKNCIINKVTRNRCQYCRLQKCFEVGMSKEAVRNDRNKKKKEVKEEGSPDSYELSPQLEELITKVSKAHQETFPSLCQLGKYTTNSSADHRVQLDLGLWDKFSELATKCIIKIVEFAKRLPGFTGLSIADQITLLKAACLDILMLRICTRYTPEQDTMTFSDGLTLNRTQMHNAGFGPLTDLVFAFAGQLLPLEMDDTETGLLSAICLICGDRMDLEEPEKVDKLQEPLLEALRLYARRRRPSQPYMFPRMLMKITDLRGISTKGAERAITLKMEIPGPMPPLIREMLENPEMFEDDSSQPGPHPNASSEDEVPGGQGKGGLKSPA
Procedure, shortened: (§1)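 CV-1 cells transiently cotransfected with the receptor construct and a reporter gene, with induced transcription measured. Activity is normalized to all-trans RA. EC50 is the concentration giving 50% of maximal observed response, from a single experiment in triplicate.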

HL-60 = experiment: Induction of transglutaminase (TGase) activity in HL-60 cells; conditions: Homo sapiens
[2] = molecular target: T2, Retinoic acid receptor alpha (Mus musculus, UniProt P11416); experiment: Dissociation constant for binding to Retinoic acid receptor alpha;NA=not active
T2 sequence (P11416 whole entry): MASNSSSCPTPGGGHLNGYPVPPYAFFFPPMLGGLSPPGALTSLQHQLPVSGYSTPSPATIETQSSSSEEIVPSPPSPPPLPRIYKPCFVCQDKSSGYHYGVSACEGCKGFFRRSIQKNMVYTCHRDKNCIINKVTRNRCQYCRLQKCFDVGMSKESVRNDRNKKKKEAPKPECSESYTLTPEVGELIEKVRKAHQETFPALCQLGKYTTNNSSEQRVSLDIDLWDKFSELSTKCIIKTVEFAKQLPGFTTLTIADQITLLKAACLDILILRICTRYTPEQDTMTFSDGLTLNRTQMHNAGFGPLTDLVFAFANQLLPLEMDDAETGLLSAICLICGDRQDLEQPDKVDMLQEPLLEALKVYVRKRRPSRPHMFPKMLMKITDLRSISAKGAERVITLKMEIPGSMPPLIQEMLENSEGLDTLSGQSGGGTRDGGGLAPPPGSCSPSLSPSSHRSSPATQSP
Procedure, shortened: (§2)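 Competitive binding assays against each receptor subtype, with Kd values taken from competition.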

[3] = molecular target: T3, Retinoic acid receptor beta (Mus musculus, UniProt P22605); experiment: Dissociation constant for binding to Retinoic acid receptor beta;NA=not active; procedure, shortened: as §2
T3 sequence (P22605 whole entry): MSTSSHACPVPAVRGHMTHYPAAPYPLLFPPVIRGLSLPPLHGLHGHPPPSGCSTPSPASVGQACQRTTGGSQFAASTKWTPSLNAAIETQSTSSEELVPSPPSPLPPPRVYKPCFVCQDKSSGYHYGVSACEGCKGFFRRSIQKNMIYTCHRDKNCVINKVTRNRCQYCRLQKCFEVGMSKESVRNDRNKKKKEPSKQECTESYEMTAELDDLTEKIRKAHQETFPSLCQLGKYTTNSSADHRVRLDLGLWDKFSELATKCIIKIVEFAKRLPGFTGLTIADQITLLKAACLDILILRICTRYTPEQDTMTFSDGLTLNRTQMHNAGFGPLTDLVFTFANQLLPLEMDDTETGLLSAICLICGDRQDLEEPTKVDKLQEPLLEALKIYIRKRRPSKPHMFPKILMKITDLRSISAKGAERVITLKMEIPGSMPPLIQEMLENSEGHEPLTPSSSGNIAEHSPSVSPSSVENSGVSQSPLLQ

Mus musculus = species on record: Mus musculus; experiment: Inhibition of Chondrogenesis in day 11 embryonic limb bud cells; conditions: 264 h
[4] = molecular target: T1, Retinoic acid receptor gamma; experiment: Transcriptional activation of Retinoic acid receptor RAR gamma; set-up: species or system Cercopithecidae; procedure, shortened: as §1
[5] = molecular target: T4, Retinoic acid receptor beta (Homo sapiens, UniProt P10826); experiment: Transcriptional activation of Retinoic acid receptor RAR beta; set-up: species or system Cercopithecidae; procedure, shortened: as §1
T4 sequence (P10826 whole entry): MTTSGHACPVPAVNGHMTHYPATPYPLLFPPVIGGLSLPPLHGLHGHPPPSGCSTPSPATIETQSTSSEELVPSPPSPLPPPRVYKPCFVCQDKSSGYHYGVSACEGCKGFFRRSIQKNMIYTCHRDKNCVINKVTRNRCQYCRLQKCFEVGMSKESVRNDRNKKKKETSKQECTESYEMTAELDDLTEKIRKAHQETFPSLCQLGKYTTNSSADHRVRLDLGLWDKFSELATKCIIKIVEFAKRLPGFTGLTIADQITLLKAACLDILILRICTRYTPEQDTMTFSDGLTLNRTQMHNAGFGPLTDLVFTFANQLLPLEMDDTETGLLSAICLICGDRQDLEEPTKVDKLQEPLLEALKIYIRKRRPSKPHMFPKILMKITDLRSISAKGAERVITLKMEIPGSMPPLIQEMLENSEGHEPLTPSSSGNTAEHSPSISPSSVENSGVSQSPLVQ

[6] = molecular target: T5, Retinoic acid receptor RXR-alpha (Homo sapiens, UniProt P19793); experiment: Transcriptional activation of Retinoid X receptor RXR alpha;NA=not active; set-up: species or system Cercopithecidae; procedure, shortened: as §1
T5 sequence (P19793 whole entry): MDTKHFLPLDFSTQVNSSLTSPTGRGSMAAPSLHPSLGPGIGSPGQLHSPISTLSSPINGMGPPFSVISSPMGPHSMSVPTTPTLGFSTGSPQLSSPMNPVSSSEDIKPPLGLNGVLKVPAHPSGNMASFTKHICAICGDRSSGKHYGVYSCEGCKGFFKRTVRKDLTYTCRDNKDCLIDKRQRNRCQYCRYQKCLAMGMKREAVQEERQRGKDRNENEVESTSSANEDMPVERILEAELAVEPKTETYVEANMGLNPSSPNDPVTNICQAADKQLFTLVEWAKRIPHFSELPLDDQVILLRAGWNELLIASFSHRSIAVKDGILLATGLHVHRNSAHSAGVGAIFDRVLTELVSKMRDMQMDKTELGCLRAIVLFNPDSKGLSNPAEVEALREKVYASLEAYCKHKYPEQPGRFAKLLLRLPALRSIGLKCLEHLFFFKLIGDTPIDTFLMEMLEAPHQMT

| Compound | EC50 [1] | EC50 (HL-60) | IC50 (Mus musculus) | EC50 [4] | other results |
| --- | --- | --- | --- | --- | --- |
| Cc1cc2c(cc1Sc1ccc(C(=O)O)cn1)C(C)(C)CCC2(C)C | Not Active | 100 nM | 1000 nM | – | Kd [2]: Not Active; Kd [3]: Not Active |
| Cc1cc2c(cc1Sc1ncc(C(=O)O)s1)C(C)(C)CCC2(C)C | Not Active | – | – | – | – |
| Cc1cc2c(cc1S(=O)(=O)c1ccc(C(=O)O)cc1)C(C)(C)CCC2(C)C | Not Active | – | – | – | – |
| Cc1cc2c(cc1Sc1ccc(C(=O)O)cc1)C(C)(C)CCC2(C)C | – | 200 nM | 910 nM | Not Active | – |
| CC1(C)CCC(C)(C)c2cc(Sc3ccc(C(=O)O)cc3)ccc21 | – | – | – | 340 nM | EC50 [5]: 570 nM |
| Cc1cc2c(cc1[S+]([O-])c1ccc(C(=O)O)cc1)C(C)(C)CCC2(C)C (centres undefined) | Not Active | – | – | – | EC50 [6]: Not Active |
